The target of this assay is Calcium/calmodulin-dependent protein kinase type II subunit delta (Homo sapiens) (UniProt Q13557). Nature of the assay: Inhibition of human CaMK2delta. Particulars: concentration not given here. The method in brief: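 Selectivity screen run externally (Invitrogen SelectScreen). Percent inhibition measured at 1 μM compound, mean of 2 measurements.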

As usually defined, the inhibition is the drop in the measured response relative to a control, in per cent.

Calcium/calmodulin-dependent protein kinase type II subunit delta (Homo sapiens), sequence (Q13557 whole entry): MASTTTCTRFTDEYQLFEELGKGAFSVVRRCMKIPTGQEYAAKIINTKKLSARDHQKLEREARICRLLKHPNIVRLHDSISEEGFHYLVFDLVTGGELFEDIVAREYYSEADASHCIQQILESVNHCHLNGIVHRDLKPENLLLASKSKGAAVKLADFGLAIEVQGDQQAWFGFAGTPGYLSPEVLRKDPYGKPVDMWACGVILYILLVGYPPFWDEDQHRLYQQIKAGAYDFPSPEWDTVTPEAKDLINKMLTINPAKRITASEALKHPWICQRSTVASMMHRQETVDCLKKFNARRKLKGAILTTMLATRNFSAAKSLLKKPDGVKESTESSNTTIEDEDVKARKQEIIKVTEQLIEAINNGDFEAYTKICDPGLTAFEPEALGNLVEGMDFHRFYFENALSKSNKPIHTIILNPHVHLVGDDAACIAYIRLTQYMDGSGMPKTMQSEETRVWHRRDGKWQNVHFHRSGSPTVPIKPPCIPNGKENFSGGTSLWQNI

Turning to `NC(=O)c1cc(-c2ccnc(NC3CCCCC3)c2)nc(N2CCNCC2)c1`, the inhibition came to 26%.

For the origin of these results see ChEMBL document CHEMBL1212911, “Identification of potent and selective amidobipyridyl inhibitors of protein kinase D” (J Med Chem, 2010).
